Like-named read-outs stand apart in the source and are kept apart here.
What was measured:
[1] = system: H3K9me2 levels in MDA-MB-231 cells; assay: H3K9me2 in-cell western, MDA-MB-231; format: cell-based, human
[2] = system: MDA-MB-231 cells; assay: Clonogenicity assay, MDA-MB-231; format: cell-based, human
[3] = Mouse drug metabolism and pharmacokinetic studies; format: in vivo; details: intravenous, oral or intraperitoneal administration
[4] = system: M1, M2 and M4; assay: M1, M2 and M4 functional assays; format: cell-based
[5] = system: HSC1-EF1α-EGFP-Puromycin retrovirus in J1 mES cells; assay: Reactivation of silent EGFP retrovirus vector, flow cytometry; format: cell-based, mouse
[6] = target: MLL (Homo sapiens, UniProt Q03164); assay: BPS Bioscience assay, MLL; format: biochemical
[7] = system: H3K9me2 levels in J1 mES cells; assay: Cellular potency; format: cell-based; details: Mus musculus, 48 h, read-out: IC50 cellular potency
[8] = target: M2 (Homo sapiens, UniProt P08172); assay: M2 functional assay; format: cell-based
Chain of M2 (P08172 whole entry): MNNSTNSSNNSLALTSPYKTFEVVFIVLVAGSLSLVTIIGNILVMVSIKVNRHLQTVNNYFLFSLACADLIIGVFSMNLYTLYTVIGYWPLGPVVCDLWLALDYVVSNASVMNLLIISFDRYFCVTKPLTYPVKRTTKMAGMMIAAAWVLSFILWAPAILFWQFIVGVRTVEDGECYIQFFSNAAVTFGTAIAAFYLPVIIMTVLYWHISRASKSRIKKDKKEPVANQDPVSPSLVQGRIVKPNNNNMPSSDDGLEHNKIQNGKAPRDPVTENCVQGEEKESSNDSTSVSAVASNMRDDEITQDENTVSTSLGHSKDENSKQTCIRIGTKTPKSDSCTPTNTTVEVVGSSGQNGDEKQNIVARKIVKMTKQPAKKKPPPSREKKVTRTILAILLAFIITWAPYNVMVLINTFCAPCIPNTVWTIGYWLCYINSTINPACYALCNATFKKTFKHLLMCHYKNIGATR

[9] = target: T1, G9a (Homo sapiens, UniProt Q96KQ7); assay: Endoproteinase-coupled microfluidic capillary electrophoresis; format: biochemical
T1 sequence (Q96KQ7 1-1210): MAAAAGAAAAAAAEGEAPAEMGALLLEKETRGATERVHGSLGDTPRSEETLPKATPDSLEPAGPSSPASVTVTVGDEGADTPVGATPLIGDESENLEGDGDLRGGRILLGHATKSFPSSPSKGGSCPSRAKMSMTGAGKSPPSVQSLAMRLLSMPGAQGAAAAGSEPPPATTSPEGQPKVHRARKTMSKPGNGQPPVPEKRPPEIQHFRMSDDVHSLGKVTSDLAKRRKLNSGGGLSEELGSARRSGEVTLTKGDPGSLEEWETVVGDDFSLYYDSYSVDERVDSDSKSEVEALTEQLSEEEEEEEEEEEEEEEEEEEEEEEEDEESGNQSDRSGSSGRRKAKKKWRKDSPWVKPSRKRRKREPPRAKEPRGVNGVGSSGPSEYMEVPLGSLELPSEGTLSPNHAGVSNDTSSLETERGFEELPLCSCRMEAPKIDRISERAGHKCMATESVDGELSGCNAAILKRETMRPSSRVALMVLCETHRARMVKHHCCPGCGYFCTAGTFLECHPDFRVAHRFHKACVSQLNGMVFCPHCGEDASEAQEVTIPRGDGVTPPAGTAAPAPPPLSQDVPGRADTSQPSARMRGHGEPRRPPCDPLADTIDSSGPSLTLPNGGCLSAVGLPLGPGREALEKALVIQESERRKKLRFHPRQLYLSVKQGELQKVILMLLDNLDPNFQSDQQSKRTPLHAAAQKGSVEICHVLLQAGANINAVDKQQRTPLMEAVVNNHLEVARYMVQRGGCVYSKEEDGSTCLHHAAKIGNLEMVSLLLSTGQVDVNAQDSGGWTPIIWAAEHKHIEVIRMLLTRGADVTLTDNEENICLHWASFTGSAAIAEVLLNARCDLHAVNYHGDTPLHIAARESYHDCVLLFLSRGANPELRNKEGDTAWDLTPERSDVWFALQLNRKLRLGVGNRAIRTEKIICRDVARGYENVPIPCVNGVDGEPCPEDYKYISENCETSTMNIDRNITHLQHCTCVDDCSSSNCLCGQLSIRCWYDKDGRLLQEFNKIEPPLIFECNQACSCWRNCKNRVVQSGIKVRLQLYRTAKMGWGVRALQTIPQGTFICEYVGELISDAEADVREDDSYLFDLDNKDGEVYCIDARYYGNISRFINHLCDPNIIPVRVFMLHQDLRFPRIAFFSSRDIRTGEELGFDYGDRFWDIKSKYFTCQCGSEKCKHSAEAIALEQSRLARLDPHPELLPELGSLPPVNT

[10] = target: muscarinic M2 receptor (Homo sapiens, UniProt P08172); assay: Ricerca Selectivity Panel, muscarinic M2; format: binding
Chain of muscarinic M2 receptor (P08172 whole entry): as the sequence (P08172 whole entry) above

[11] = target: T1, G9a; assay: G9a fluorescence-polarization peptide displacement assay; format: binding
[12] = target: PRMT3 (Homo sapiens, UniProt O60678); assay: SAHH-coupled assay, PRMT3; format: biochemical
Chain of PRMT3 (O60678 whole entry, species assumed): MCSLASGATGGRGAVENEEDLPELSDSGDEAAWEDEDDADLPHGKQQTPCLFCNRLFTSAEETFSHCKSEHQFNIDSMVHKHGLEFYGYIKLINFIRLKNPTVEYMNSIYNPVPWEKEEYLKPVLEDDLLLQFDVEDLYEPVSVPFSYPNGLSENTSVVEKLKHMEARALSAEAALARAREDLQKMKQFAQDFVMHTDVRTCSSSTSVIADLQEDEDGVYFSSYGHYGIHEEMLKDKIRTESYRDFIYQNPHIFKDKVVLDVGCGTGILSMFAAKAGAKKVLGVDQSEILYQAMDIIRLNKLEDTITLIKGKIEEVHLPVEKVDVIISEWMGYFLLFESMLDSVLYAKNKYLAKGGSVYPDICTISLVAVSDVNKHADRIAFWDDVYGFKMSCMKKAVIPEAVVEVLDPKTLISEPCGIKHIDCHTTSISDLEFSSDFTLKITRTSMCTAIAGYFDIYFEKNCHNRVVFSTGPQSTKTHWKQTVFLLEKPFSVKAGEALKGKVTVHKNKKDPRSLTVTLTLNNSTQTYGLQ
Procedure, shortened: (§1)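 A fluorescence-based coupled assay used S-adenosyl-L-homocysteine hydrolase to follow conversion of cofactor SAM to SAH by the methyltransferase. IC50 values are the average of at least two separate experiments.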

[13] = system: H3K9me2 at EGFP provirus and MAGEA2 promoter in mES cells; assay: ChIP of H3K9me2 in mES cells; format: cell-based, mouse; details: 500 nM for 3 or 7 d
[14] = target: T1, G9a; assay: Surface plasmon resonance; format: binding; details: SPR
[15] = Solution stability by 1H NMR and LC-MS; format: physicochemical; details: 10 mM in deuterated DMSO and deuterated H2O (90:10), room temperature, 4 weeks
[16] = system: 45 targets, including 36 GPCRs; assay: NIMH Psychoactive Drug Screen Program Selectivity Panel; format: binding; details: at 1 μM
[17] = target: PRMT1 (Homo sapiens, UniProt Q99873); assay: BPS Bioscience assay, PRMT1; format: biochemical
Chain of PRMT1 (Q99873 whole entry, species assumed): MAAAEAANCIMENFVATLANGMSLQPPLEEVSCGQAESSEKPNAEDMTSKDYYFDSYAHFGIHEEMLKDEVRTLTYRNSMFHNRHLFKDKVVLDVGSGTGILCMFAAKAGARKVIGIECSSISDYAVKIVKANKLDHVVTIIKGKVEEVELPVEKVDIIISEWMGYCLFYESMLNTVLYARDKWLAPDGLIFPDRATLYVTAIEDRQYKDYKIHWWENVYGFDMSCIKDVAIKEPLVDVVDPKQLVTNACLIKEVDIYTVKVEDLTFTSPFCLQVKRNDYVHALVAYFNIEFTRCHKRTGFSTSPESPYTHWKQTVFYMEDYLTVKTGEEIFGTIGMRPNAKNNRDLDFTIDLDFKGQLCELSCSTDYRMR

[18] = system: retrovirus long terminal repeat and MAGEA2 promoter in mES cells; assay: Bisulfite sequencing DNA methylation in mES cells; format: cell-based, mouse; details: after 10 d of treatment
Procedure, shortened: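 J1 mouse ES cells were grown on 0.1% gelatin in DMEM with 15% ES-qualified FBS, 4 mM L-glutamine, 0.1 mM nonessential amino acids, 1 mM pyruvate, 0.55 mM 2-mercaptoethanol and LIF. They carried a silenced HSC1 retroviral EGFP-puromycin reporter driven by the EF1a promoter.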

[19] = target: SUV39H2 (Homo sapiens, UniProt Q9H5I1); assay: SAHH-coupled assay, SUV39H2; format: biochemical
Chain of SUV39H2 (Q9H5I1 whole entry, species assumed): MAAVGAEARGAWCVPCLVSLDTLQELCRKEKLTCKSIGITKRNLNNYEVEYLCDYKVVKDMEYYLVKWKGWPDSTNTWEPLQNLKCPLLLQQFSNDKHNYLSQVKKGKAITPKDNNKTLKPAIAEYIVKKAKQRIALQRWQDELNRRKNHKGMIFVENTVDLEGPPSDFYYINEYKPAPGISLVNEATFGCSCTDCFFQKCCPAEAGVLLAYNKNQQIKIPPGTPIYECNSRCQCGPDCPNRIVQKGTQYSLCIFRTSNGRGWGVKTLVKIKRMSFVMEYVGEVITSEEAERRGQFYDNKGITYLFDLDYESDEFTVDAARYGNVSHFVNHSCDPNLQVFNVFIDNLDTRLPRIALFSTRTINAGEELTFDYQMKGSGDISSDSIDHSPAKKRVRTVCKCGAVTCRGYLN
Procedure, shortened: as §1

[20] = system: MDA-MB-231 cells; assay: MTT assay, MDA-MB-231; format: cell-based, human; details: Homo sapiens, MDA-MB-231, read-out: EC50 cellular toxicity (MTT)
[21] = assay results from BPS Bioscience

## COc1cc2c(NC3CCN(C(C)C)CC3)nc(C3CCCCC3)nc2cc1OCCCN1CCCC1 [UNC0638]
[1]; Homo sapiens, MDA-MB-231, read-out: IC90 for reduction of H3K9me2 levels
  IC90: 250 nM
[1]; MDA-MB-231 cells, 250 or 500 nM
  cellular H3K9me2 levels after 4 d: equal or very close to those of G9a and GLP knockdown cells
[1]; read-out: IC50 for reduction of H3K9me2 levels, MDA-MB-231 cells, 48 h exposure, in-cell western
  IC50: 80 nM
[2]
  clonogenicity: much less effect
[3]
  clearance: high
  half-life: short
  volume distribution: high
[4]
  agonist activity: no agonist activity
[5]; day 10, UNC0638 100, 250 or 500 nM, untreated 36%
  EGFP+ cells, maximal level: 63%
[5]; day 12
  EGFP+ cells: 75%
[6]
  IC50: > 10000 nM
[6]; [21]
  IC50: inactive
[7]
  IC50: 138 nM
[8]
  IC50: 480 ± 10 nM
[9]; Km of the peptide increased linearly with UNC0638 concentration
  mechanism of action versus peptide substrate: competitive with the peptide substrate
[9]; apparent Km of SAM remained constant
  mechanism of action versus cofactor SAM: noncompetitive with cofactor SAM
[10]
  inhibition at 1 µM: 64%
[11]
  displacement of fluorescein-labeled 15-mer H3 peptide (residues 1–15): high efficiency
[12]
  IC50: > 10000 nM
[12]; SAHH-coupled assay
  IC50: inactive
[13]
  H3K9me2 at EGFP provirus and MAGEA2 promoter (ChIP): decreased H3K9me2 at both targets by day 3
[14]
  disassociation rate (kd): 0.057 s⁻¹
[15]
  stability in solution: stable
[16]; against 6 targets in the panel
  inhibition: > 50%
[16]; against 39 targets in the panel
  inhibition: < 50%
[17]
  IC50: > 10000 nM
[17]; [21]
  IC50: inactive
[18]
  DNA methylation of retrovirus LTR and MAGEA2 promoter: induced DNA hypomethylation in a concentration-dependent manner
[19]
  IC50: > 10000 nM
[19]; SAHH-coupled assay
  IC50: inactive
[20]
  EC50: 11000 nM
